Laboratory results published in ChEMBL document CHEMBL1949603, “Discovery of CS-0777: A Potent, Selective, and Orally Active S1P1 Agonist” (ACS Med Chem Lett, 2011).
Activity calls are given as the source filed them. The calls are words filed in the database; no cut-off is given here.

Key:
[1] = target: Sphingosine 1-phosphate receptor 2 (Homo sapiens) (UniProt O95136); assay: Binding affinity to human S1P2R
[2] = Agonist activity at rat S1P3R expressed in CHO-K1 cells by [35S]GTPgammaS binding assay; assay type: functional, cell-based
Method in brief: (§1)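 Agonist-evoked [35S]GTPγS binding was measured on human or rat S1P1 or S1P3 expressed in transfected CHO-K1 cells.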

[3] = target: Sphingosine 1-phosphate receptor 1 (Rattus norvegicus, UniProt P48303); assay: Agonist activity at rat S1P1 receptor expressed in CHO-K1 cells by [35S]GTPgammaS binding assay; assay type: functional, cell-based; method in brief: as §1
[4] = target: Sphingosine 1-phosphate receptor 1 (Homo sapiens, UniProt P21453); assay: Agonist activity at human S1P1 receptor expressed in CHO-K1 cells by [35S]GTPgammaS binding assay; assay type: functional, cell-based; method in brief: as §1
[5] = target: Sphingosine 1-phosphate receptor 5 (Homo sapiens, UniProt Q9H228); assay: Agonist activity at human S1P5R; assay type: functional
Rattus norvegicus [6] = organism: Rattus norvegicus; assay: Selectivity ratio of EC50 for rat S1P3R to EC50 for rat S1P1R; method in brief: as §1
[7] = target: Sphingosine 1-phosphate receptor 3 (Homo sapiens, UniProt Q99500); assay: Agonist activity at human S1P3R expressed in CHO-K1 cells by [35S]GTPgammaS binding assay; assay type: functional, cell-based; method in brief: as §1
Homo sapiens = organism: Homo sapiens; assay: Selectivity ratio of EC50 for human S1P3R to EC50 for human S1P1R; method in brief: as §1
[8] = Oral bioavailability in Sprague-Dawley rat at 1 mg/kg; assay type: ADME, organism-based; details: in vivo
Method in brief: (§2)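 Male Sprague−Dawley rats given one oral dose of parent drug at 0.1 or 1 mg/kg. Blood levels of parent and phosphate metabolite were measured over time. Bioavailability of the phosphate is the ratio of its AUC after oral dosing to its AUC after intravenous parent dosing at the same dose. Values are mean ± SD of four animals.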

Rattus norvegicus [9] = assay: Lymphopenic activity in Lewis rat assessed as reduction in blood lymphocyte counts at 0.1 mg/kg, po after 12 hrs relative to control; assay type: functional; set-up: scale not given: the % may be the effect or the level left
Method in brief: (§3)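 Lewis rats received one oral dose of 0.1 or 1 mg/kg in 1% MC vehicle. Lymphocytes were counted by automatic hemacytometer and expressed relative to vehicle controls. n = 5 per group, mean ± SE.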

Rattus norvegicus [10] = assay: Cmax in Sprague-Dawley rat assessed as CS-0777-phosphate at 0.1 mg/kg, po; assay type: ADME, organism-based; set-up: dose 0.1 mg/kg, route oral; details: in vivo; method in brief: as §2
Rattus norvegicus [11] = assay: Reduction of cumulative disease score in Lewis rat EAE model at 1 mg/kg, po administered daily for 20 days measured after 8 to 21 days relative to control; assay type: functional, organism-based; set-up: dose 1 mg/kg
Method in brief: (§4)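 EAE was induced in 6-week-old female Lewis rats by injecting guinea pig myelin basic protein fragment 68−82 with adjuvant into both hind footpads on day 0. Dosing was oral, daily on days 0–20 (0.01–1 mg/kg). Clinical score (0–6 scale) was recorded daily on days 8–21 and summed to a cumulative score. Analysis used a nonparametric Dunnett test versus vehicle.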

Rattus norvegicus [12] = assay: Oral bioavailability in Sprague-Dawley rat assessed as CS-0777-phosphate at 1 mg/kg; assay type: ADME, organism-based; details: in vivo; method in brief: as §2
[13] = Total body clearance in Sprague-Dawley rat at 0.1 mg/kg, iv; assay type: ADME, organism-based; set-up: dose 0.1 mg/kg, route intravenous; details: in vivo
Method in brief: (§5)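 Clearance and steady-state volume of distribution were calculated from blood data after intravenous dosing of the parent drug to male Sprague−Dawley rats at 0.1 or 1 mg/kg. Values are mean ± SD of four animals.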

Rattus norvegicus [14] = assay: AUC (0 to infinity) in Sprague-Dawley rat assessed as CS-0777-phosphate at 0.1 mg/kg, po; assay type: ADME, organism-based, Plasma; set-up: dose 0.1 mg/kg, route oral, time infinity; details: in vivo; method in brief: as §2
[15] = Half life in Sprague-Dawley rat at 0.1 mg/kg, po; assay type: ADME, organism-based; set-up: dose 0.1 mg/kg, route oral; details: in vivo; method in brief: as §2
Rattus norvegicus [16] = assay: Half life in Sprague-Dawley rat assessed as CS-0777-phosphate at 1 mg/kg, po; assay type: ADME, organism-based; set-up: dose 1 mg/kg, route oral; details: in vivo; method in brief: as §2
Rattus norvegicus [17] = assay: Cmax in Sprague-Dawley rat assessed as CS-0777-phosphate at 1 mg/kg, po; assay type: ADME, organism-based; set-up: dose 1 mg/kg, route oral; details: in vivo; method in brief: as §2
Rattus norvegicus [18] = assay: Half life in Sprague-Dawley rat assessed as CS-0777-phosphate at 0.1 mg/kg, po; assay type: ADME, organism-based; set-up: dose 0.1 mg/kg, route oral; details: in vivo; method in brief: as §2
[19] = Half life in Sprague-Dawley rat at 1 mg/kg, po; assay type: ADME, organism-based; set-up: dose 1 mg/kg, route oral; details: in vivo; method in brief: as §2
Rattus norvegicus [20] = assay: Tmax in Sprague-Dawley rat assessed as CS-0777-phosphate at 0.1 mg/kg, po; assay type: ADME, organism-based; set-up: dose 0.1 mg/kg, route oral; details: in vivo; method in brief: as §2
[21] = Tmax in Sprague-Dawley rat at 0.1 mg/kg, po; assay type: ADME, organism-based; set-up: dose 0.1 mg/kg, route oral; details: in vivo; method in brief: as §2
Rattus norvegicus [22] = assay: AUC (0 to infinity) in Sprague-Dawley rat assessed as CS-0777-phosphate at 1 mg/kg, po; assay type: ADME, organism-based, Plasma; set-up: time infinity, dose 1 mg/kg, route oral; details: in vivo; method in brief: as §2
Rattus norvegicus [23] = assay: Lymphopenic activity in Lewis rat assessed as recovery of blood lymphocytes at 0.1 mg/kg, po after 48 hrs relative to control; assay type: functional; method in brief: as §3
Rattus norvegicus [24] = assay: Reduction of cumulative disease score in Lewis rat EAE model at 0.1 mg/kg, po administered daily for 20 days measured after 8 to 21 days relative to control; assay type: functional, organism-based; set-up: dose 0.1 mg/kg; method in brief: as §4
[25] = Tmax in Sprague-Dawley rat at 1 mg/kg, po; assay type: ADME, organism-based; set-up: dose 1 mg/kg, route oral; details: in vivo; method in brief: as §2
[26] = AUC (0 to infinity) in Sprague-Dawley rat at 1 mg/kg, po; assay type: ADME, organism-based, Plasma; set-up: time infinity, dose 1 mg/kg, route oral; details: blood; method in brief: as §2
[27] = Volume of distribution at steady state in Sprague-Dawley rat at 0.1 mg/kg, iv; assay type: ADME, organism-based; set-up: dose 0.1 mg/kg, route intravenous; details: in vivo, read-out: Vdss; method in brief: as §5
[28] = AUC (0 to infinity) in Sprague-Dawley rat at 0.1 mg/kg, po; assay type: ADME, organism-based, Plasma; set-up: dose 0.1 mg/kg, route oral, time infinity; details: blood; method in brief: as §2
[29] = Total body clearance in Sprague-Dawley rat at 1 mg/kg, iv; assay type: ADME, organism-based; set-up: dose 1 mg/kg, route intravenous; details: in vivo; method in brief: as §5
Rattus norvegicus [30] = assay: Lymphopenic activity in Lewis rat assessed as recovery of blood lymphocytes at 1 mg/kg, po after 48 hrs relative to control; assay type: functional; method in brief: as §3
Rattus norvegicus [31] = assay: Lymphopenic activity in Lewis rat assessed as recovery in blood lymphocyte counts at 0.1 mg/kg, po after 5 days; assay type: functional, organism-based; set-up: dose 0.1 mg/kg; method in brief: as §3
Rattus norvegicus [32] = assay: Tmax in Sprague-Dawley rat assessed as CS-0777-phosphate at 1 mg/kg, po; assay type: ADME, organism-based; set-up: dose 1 mg/kg, route oral; details: in vivo; method in brief: as §2
[33] = Oral bioavailability in Sprague-Dawley rat at 0.1 mg/kg; assay type: ADME, organism-based; details: in vivo; method in brief: as §2
[34] = Cmax in Sprague-Dawley rat at 0.1 mg/kg, po; assay type: ADME, organism-based; set-up: dose 0.1 mg/kg, route oral; details: in vivo; method in brief: as §2
[35] = Cmax in Sprague-Dawley rat at 1 mg/kg, po; assay type: ADME, organism-based; set-up: dose 1 mg/kg, route oral; details: in vivo; method in brief: as §2
Rattus norvegicus [36] = assay: Oral bioavailability in Sprague-Dawley rat assessed as CS-0777-phosphate at 0.1 mg/kg; assay type: ADME, organism-based; details: in vivo; method in brief: as §2
[37] = Volume of distribution at steady state in Sprague-Dawley rat at 1 mg/kg, iv; assay type: ADME, organism-based; set-up: dose 1 mg/kg, route intravenous; details: in vivo, read-out: Vdss; method in brief: as §5
Rattus norvegicus [38] = assay: Lymphopenic activity in Lewis rat assessed as recovery in blood lymphocyte counts at 1 mg/kg, po after 5 days; assay type: functional, organism-based; set-up: dose 1 mg/kg; method in brief: as §3
Rattus norvegicus [39] = assay: Lymphopenic activity in Lewis rat assessed as reduction in blood lymphocyte counts at 1 mg/kg, po after 12 hrs relative to control; assay type: functional; set-up: scale not given: the % may be the effect or the level left; method in brief: as §3

Chain of Sphingosine 1-phosphate receptor 2 (Homo sapiens) (O95136 whole entry): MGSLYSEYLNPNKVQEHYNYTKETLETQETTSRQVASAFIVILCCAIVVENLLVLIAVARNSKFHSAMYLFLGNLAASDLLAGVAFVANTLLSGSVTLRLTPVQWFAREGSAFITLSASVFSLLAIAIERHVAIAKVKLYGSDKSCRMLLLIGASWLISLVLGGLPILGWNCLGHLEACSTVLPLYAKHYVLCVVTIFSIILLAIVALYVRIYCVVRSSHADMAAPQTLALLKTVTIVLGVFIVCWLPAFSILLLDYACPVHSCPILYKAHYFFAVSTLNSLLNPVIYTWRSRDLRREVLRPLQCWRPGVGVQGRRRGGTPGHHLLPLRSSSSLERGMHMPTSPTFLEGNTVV
Chain of Sphingosine 1-phosphate receptor 1 (Rattus norvegicus, UniProt P48303) (P48303 whole entry): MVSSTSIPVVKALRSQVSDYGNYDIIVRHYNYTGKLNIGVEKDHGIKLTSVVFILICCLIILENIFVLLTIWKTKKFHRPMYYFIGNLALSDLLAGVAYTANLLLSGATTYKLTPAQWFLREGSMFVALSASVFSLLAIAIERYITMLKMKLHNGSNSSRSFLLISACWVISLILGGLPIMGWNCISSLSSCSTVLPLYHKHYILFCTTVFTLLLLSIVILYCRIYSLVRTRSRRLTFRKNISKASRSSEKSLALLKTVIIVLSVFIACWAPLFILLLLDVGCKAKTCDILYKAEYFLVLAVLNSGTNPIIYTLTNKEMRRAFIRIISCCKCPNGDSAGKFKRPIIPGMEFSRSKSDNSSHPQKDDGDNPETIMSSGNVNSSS
Chain of Sphingosine 1-phosphate receptor 3 (Q99500 whole entry): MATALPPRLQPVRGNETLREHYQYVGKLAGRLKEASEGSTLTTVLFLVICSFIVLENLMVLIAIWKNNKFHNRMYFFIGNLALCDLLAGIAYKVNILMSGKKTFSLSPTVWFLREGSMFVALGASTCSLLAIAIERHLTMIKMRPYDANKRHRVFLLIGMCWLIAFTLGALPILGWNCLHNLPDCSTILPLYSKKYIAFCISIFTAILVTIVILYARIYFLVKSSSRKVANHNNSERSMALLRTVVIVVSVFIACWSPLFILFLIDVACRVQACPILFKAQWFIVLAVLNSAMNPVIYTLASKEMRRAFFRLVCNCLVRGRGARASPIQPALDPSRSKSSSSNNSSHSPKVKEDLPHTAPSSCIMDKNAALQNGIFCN
Chain of Sphingosine 1-phosphate receptor 5 (Q9H228 whole entry): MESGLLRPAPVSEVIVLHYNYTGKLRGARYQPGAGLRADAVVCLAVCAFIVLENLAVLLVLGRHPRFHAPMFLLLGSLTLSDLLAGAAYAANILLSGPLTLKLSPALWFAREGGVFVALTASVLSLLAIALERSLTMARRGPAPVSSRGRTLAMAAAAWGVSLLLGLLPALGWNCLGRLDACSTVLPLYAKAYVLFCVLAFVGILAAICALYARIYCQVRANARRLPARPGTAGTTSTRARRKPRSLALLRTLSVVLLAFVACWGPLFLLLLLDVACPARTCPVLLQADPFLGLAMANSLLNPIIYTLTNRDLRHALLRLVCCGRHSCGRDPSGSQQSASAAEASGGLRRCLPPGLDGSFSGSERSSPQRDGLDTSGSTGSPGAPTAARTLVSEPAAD
Chain of Sphingosine 1-phosphate receptor 1 (Homo sapiens, UniProt P21453) (P21453 whole entry): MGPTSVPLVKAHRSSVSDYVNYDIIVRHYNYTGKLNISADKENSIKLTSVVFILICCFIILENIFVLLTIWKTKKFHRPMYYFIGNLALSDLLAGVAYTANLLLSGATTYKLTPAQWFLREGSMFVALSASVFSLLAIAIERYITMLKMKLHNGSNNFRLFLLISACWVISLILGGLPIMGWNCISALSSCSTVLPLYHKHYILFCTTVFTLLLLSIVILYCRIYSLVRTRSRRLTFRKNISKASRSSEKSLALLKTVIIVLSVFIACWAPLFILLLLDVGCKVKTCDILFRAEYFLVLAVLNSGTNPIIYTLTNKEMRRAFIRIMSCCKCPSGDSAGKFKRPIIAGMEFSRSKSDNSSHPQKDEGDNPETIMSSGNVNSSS

SMILES: CCCCCCCCc1ccc(CC[C@](N)(CO)COP(=O)(O)O)cc1 [FTY720-P]
- Activity [1]: inactive
- EC50 [2]: 1.3 nM
- EC50 [3]: 0.29 nM

SMILES: Cc1ccc(CCCC(=O)c2ccc(CC[C@@](C)(N)COP(=O)(O)O)n2C)cc1
- Activity [1]: inactive
- EC50 [4]: 1.1 nM
- EC50 [5]: 21 nM
- Ratio EC50 (Rattus norvegicus [6]): 100
- EC50 [2]: 200 nM
- EC50 [7]: 350 nM
- EC50 [3]: 1.8 nM
- Ratio EC50 (Homo sapiens): 320

SMILES: Cc1ccc(CCCC(=O)c2ccc(CC[C@@](C)(N)CO)n2C)cc1
- bioavailability [8]: 69.5%
- Activity (Rattus norvegicus [9]): 27.4%
- Cmax (Rattus norvegicus [10]): 26.4 ng/mL
- Activity (Rattus norvegicus [11]): Active
- F (Rattus norvegicus [12]): 90.8%
- clearance [13]: 38 mL/min/kg
- AUC (Rattus norvegicus [14]): 686 ng·h/mL
- half-life [15]: 5.4 h
- t1/2 (Rattus norvegicus [16]): 11.6 h
- Cmax (Rattus norvegicus [17]): 220 ng/mL
- t1/2 (Rattus norvegicus [18]): 10.9 h
- half-life [19]: 10.4 h
- Tmax (Rattus norvegicus [20]): 9.5 h
- Tmax [21]: 4.75 h
- AUC (Rattus norvegicus [22]): 6280 ng·h/mL
- Activity (Rattus norvegicus [23]): 71.5%
- Activity (Rattus norvegicus [24]): Active
- Tmax [25]: 3.25 h
- AUC(0-inf) [26]: 346 ng·h/mL
- Vd [27]: 17.1 L/kg
- AUC(0-inf) [28]: 31.7 ng·h/mL
- clearance [29]: 33.7 mL/min/kg
- Activity (Rattus norvegicus [30]): 30.1%
- Activity (Rattus norvegicus [31]): inactive
- Tmax (Rattus norvegicus [32]): 9 h
- bioavailability [33]: 72.2%
- Cmax [34]: 1.89 ng/mL
- Cmax [35]: 18.2 ng/mL
- F (Rattus norvegicus [36]): 80.6%
- Vd [37]: 18.1 L/kg
- Activity (Rattus norvegicus [38]): inactive
- Activity (Rattus norvegicus [39]): 18.4%
